What all share (type): functional
The test system of assay [1] is A498. The assay is described as follows: Cytotoxicity against A 498 tumor cell line. As to conditions: Homo sapiens, read-out: ID50 (the source's name). Put shortly:
(§1)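 Seven human tumour lines, continuous exposure to (pro)drug for 5 days, antiproliferative effect read by microculture sulforhodamine B (SRB) assay. ID50 = concentration giving 50% inhibition of cell growth relative to untreated control cultures, in ng/mL.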

The subject of assay [2] is IGROV-1. The assay is described as follows: Cytotoxicity against IGROV tumor cell line. To be noted: Homo sapiens, read-out: ID50 (the source's name). An outline of the steps: as §1
Assay [3] can be described thus: Cytotoxicity against M19 tumor cell line. As to conditions: Homo sapiens; read-out: ID50 (the source's name). An outline of the steps:
as §1

In assay [4] the test system is WiDr. Put plainly: Cytotoxicity against WIDR tumor cell line. To be noted: Homo sapiens, read-out: ID50 (the source's name). Put shortly: as §1
Assay [5] deals with EVSA-T. Put plainly: Cytotoxicity against EVSA-T tumor cell line. As to conditions: Homo sapiens, read-out: ID50 (the source's name). An outline of the steps:
as §1

The test system of assay [6] is MCF7. Put plainly: Cytotoxicity against MCF-7 tumor cell line. To be noted: Homo sapiens, read-out: ID50 (the source's name). Put shortly: as §1
Assay [7] deals with NCI-H226. Put plainly: Cytotoxicity against H 226 tumor cell line. To be noted: Homo sapiens, read-out: ID50 (the source's name). Put shortly:
as §1

Converted amounts (≈) assume the structure as drawn.

Take `COc1cccc2c1C(=O)c1c(O)c3c(c(O)c1C2=O)C[C@@](O)(C(=O)CO)C[C@@H]3OC1CC(NC(=O)OCc2ccc(NC(=O)[C@H](CCCCN)NC(=O)[C@H](Cc3ccccc3)NC(=O)[C@@H](C)N)cc2)C(O)C(C)O1.Cl.Cl` (stereo partly drawn): the IC50 in assay [1] amounted to 0.473 µg/mL; in assay [2], 0.59 µg/mL; in assay [3], 0.437 µg/mL; in assay [4], 0.413 µg/mL; in assay [5], 0.141 µg/mL; in assay [6] it was 0.176 µg/mL. The IC50 in assay [7] stood at 0.896 µg/mL.

Regarding `COc1cccc2c1C(=O)c1c(O)c3c(c(O)c1C2=O)C[C@@](O)(C(C)=O)C[C@@H]3OC1CC(NC(=O)OCc2ccc(NC(=O)[C@H](CCCCN)NC(=O)[C@H](Cc3ccccc3)NC(=O)[C@@H](C)N)cc2)C(O)C(C)O1.Cl.Cl` (stereo partly drawn), the IC50 is 1.16 µg/mL in assay [1]; 0.225 µg/mL in assay [2]; 1.58 µg/mL in assay [3]; 2.15 µg/mL in assay [4]; 1.2 µg/mL in assay [5]; 1.21 µg/mL in assay [6]. The IC50 in assay [7] turned out to be 1.7 µg/mL.

In the case of `COc1cccc2c1C(=O)c1c(O)c3c(c(O)c1C2=O)C[C@@](O)(C(C)=O)C[C@@H]3O[C@H]1C[C@H](N)[C@H](O)[C@H](C)O1` [DAUNORUBICIN], the IC50 in assay [1] worked out at 0.487 µg/mL (≈ 0.923 µM); in assay [2], 0.113 µg/mL (≈ 0.214 µM); in assay [3] it was 0.309 µg/mL (≈ 0.586 µM); in assay [4], 0.038 µg/mL (≈ 0.072 µM); in assay [5], 0.048 µg/mL (≈ 0.091 µM); in assay [6] it was 0.329 µg/mL (≈ 0.624 µM). Also, the IC50 in assay [7] stood at 0.243 µg/mL (≈ 0.461 µM).

With `COc1cccc2c1C(=O)c1c(O)c3c(c(O)c1C2=O)C[C@@](O)(C(=O)CO)C[C@@H]3O[C@H]1C[C@H](N)[C@H](O)[C@H](C)O1` [DOXORUBICIN], the IC50 in assay [1] amounted to 0.09 µg/mL (≈ 0.166 µM); in assay [2], 0.06 µg/mL (≈ 0.11 µM); in assay [3] it was 0.016 µg/mL (≈ 0.0294 µM); in assay [4], 0.011 µg/mL (≈ 0.0202 µM); in assay [5], 0.008 µg/mL (≈ 0.0147 µM); in assay [6], 0.01 µg/mL (≈ 0.0184 µM). Besides, the IC50 in assay [7] was found to be 0.199 µg/mL (≈ 0.366 µM).

Source of the values: ChEMBL document CHEMBL1132544, “Synthesis and biological evaluation of novel prodrugs of anthracyclines for selective activation by the tumor-associated protease plasmin” (1999).
